Test results as given in ChEMBL document CHEMBL4138319, “Discovery, Synthesis, Pharmacological Profiling, and Biological Characterization of Brintonamides A-E, Novel Dual Protease and GPCR Modulators from a Marine Cyanobacterium” (J Med Chem, 2018).
The source made the active and inactive calls. The calls are words filed in the database; no cut-off is given here. Square brackets hold non-standard residues; d marks the D form. Peptide text beside a SMILES is read from it. * marks the point of attachment. ξ: configuration not given here. X4 = CC[C@H](C)[C@@H](OC(=O)[C@H](Cc1ccccc1)N(C)C)C(=O)*; X3 = CC[C@H](C)[C@@H](OC(=O)/C=C\c1ccccc1)C(=O)*; X5 = CC[C@H](C)[C@@H](OC(=O)C#Cc1ccccc1)C(=O)*; X2 = CC[C@H](C)[C@@H](OC(=O)CCc1ccccc1)C(=O)*; Hmp(2R,3S) = CC[C@H](C)[C@@H](O)C(=O)O; dNMeF = CN[C@H](Cc1ccccc1)C(=O)O; NMeL = CN[C@@H](CC(C)C)C(=O)O; dHiv = CC(C)[C@@H](O)C(=O)O; ξD = NC(CC(=O)O)C(=O)O

What was measured:
Kallikrein-7 [1] = target: T1, Kallikrein-7 (Homo sapiens, UniProt P49862); assay: Inhibition of kallikrein 7 (unknown origin) by fluorescence assay
Method in brief: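 Protease panel screen: 10-dose titrations, 3-fold serial dilution from 100 μM, singlet. Protease activity is followed as the time-course rise in fluorescence from a labeled peptide substrate, and the initial linear slope (signal/min) is analysed.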
Target sequence in this assay (P49862 whole entry): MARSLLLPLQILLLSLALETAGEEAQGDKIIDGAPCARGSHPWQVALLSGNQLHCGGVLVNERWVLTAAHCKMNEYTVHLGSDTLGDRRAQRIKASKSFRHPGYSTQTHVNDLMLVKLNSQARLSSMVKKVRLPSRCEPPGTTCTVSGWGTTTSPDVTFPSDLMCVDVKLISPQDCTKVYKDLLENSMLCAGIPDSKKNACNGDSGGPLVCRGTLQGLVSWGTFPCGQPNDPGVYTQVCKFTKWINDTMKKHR

Caspase-14 = target: T2, Caspase-14 (Homo sapiens, UniProt P31944); assay: Inhibition of human caspase 14 using Ac-WEHD-AMC fluorogenic peptide as substrate by fluorescence assay
T2 sequence (P31944 whole entry): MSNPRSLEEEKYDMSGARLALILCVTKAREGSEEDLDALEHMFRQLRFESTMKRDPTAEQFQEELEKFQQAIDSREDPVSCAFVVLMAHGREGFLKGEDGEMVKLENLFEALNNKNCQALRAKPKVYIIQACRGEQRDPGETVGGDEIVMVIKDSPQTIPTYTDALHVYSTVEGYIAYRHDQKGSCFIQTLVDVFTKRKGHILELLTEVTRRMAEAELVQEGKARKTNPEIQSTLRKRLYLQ
Method in brief: (§1)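 Activity followed as a time course of rising fluorescence from a fluorescently labelled peptide substrate. The initial linear slope (signal/min) was used.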

[2] = target: T3, C-C chemokine receptor type 10 (Homo sapiens, UniProt P46092); assay: Antagonist activity at human CCR10 expressed in human U2OS cells assessed as inhibition of CCL27-induced beta-arrestin recruitment pre-incubated for 30 mins before CCL27 stimulation for 90 or 180 mins by chemiluminescence method; assay type: functional, cell-based
T3 sequence (P46092 whole entry): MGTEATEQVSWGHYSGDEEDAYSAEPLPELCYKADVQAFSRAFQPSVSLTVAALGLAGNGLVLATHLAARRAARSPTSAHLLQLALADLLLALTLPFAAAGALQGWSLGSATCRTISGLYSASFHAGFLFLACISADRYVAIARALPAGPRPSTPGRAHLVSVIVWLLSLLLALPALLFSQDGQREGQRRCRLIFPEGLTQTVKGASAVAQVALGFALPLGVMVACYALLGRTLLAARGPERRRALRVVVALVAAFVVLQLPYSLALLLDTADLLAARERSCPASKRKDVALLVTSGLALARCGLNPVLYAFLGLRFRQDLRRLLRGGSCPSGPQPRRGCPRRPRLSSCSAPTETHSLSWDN
Method in brief: (§2)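 PathHunter β-arrestin complementation assay, antagonist mode. Cells co-express ProLink-tagged GPCR and enzyme-acceptor-tagged β-arrestin and are pre-incubated with sample for 30 min at 37 °C or room temperature. Dose-response: 10 points, 3-fold dilutions from 20 μM, in duplicate.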

MDA-MB-231 [3] = assay: Antiproliferative activity against human MDA-MB-231 cells after 48 hrs by MTT assay; assay type: functional, cell-based
Method in brief: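 MDA-MB-231 cells are grown in DMEM with 10% FBS and seeded at 10,000 cells/well for 24 h. Cells are then exposed to graded compound concentrations or DMSO for 48 h. Viability is measured by MTT.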

Oxytocin receptor = target: T4, Oxytocin receptor (Homo sapiens, UniProt P30559); assay: Antagonist activity at human OXTR expressed in CHOK1 cells assessed as oxytocin-induced beta-arrestin recruitment pre-incubated for 30 mins before oxytocin stimulation for 90 or 180 mins by chemiluminescence method; assay type: functional, cell-based; method in brief: as §2
T4 sequence (P30559 whole entry): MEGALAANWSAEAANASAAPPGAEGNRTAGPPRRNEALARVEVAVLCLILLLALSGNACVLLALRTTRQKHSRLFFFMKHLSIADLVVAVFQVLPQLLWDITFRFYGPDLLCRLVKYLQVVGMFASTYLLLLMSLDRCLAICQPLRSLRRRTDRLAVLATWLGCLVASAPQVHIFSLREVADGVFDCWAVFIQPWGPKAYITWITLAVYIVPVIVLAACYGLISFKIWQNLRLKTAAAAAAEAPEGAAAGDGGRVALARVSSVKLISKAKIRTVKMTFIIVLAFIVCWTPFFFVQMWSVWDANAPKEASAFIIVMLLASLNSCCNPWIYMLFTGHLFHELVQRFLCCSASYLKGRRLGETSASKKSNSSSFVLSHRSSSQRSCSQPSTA

[4] = target: Atypical chemokine receptor 3 (Homo sapiens, UniProt P25106); assay: Agonist activity at human CXCR7 expressed in CHOK1 cells assessed as induction of beta-arrestin recruitment by chemiluminescence method; assay type: functional, cell-based
Sequence of Atypical chemokine receptor 3 (P25106 whole entry, the tested form may be a part): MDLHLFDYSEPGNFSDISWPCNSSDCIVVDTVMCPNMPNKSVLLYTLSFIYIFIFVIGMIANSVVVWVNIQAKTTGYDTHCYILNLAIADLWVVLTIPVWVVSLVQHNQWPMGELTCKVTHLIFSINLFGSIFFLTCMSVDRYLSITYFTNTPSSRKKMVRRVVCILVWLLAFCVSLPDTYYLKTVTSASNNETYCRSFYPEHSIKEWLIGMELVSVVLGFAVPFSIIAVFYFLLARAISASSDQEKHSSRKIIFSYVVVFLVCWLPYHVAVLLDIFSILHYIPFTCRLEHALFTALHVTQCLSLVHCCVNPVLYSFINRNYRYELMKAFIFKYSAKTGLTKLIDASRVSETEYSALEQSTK
Method in brief: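 PathHunter β-arrestin enzyme-fragment complementation assay in cells stably co-expressing ProLink-tagged GPCR and enzyme-acceptor-tagged β-arrestin. Sample is added to cells and incubated 90 or 180 min at 37 °C or room temperature, with 1% final vehicle. Detection reagent is added for 1 h at room temperature and chemiluminescence is read. % activity is taken relative to vehicle and maximal control ligand. Dose-response: 10 points, 3-fold dilutions from 20 μM, in duplicate.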

Kallikrein-7 [5] = target: T1, Kallikrein-7; assay: Inhibition of kallikrein 7 (unknown origin) using fluorescently labeled peptide substrate by fluorescence assay
Method in brief: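 KLK7 follow-up: 10-dose titrations, 3-fold serial dilution from 100 μM, in duplicate, with gabexate mesylate as positive control. Fluorescence from the labeled peptide substrate is monitored over time, and the initial linear slope (signal/min) is used to derive IC50.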
Target sequence in this assay (P49862 30-253 limits assumed): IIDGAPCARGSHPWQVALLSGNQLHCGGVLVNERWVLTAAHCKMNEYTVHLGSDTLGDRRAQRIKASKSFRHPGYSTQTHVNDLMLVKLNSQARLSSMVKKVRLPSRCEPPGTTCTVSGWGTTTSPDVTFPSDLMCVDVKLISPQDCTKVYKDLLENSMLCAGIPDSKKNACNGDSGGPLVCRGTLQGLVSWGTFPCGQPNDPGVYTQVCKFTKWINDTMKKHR

[6] = target: Somatostatin receptor type 3 (Homo sapiens, UniProt P32745); assay: Antagonist activity at human SSTR3 expressed in HEK293 cells assessed as [Tyr1]-somatostatin 14-induced beta-arrestin recruitment pre-incubated for 30 mins before [Tyr1]-somatostatin 14 stimulation for 90 or 180 mins by chemiluminescence method; assay type: functional, cell-based; method in brief: as §2
Sequence of Somatostatin receptor type 3 (P32745 whole entry): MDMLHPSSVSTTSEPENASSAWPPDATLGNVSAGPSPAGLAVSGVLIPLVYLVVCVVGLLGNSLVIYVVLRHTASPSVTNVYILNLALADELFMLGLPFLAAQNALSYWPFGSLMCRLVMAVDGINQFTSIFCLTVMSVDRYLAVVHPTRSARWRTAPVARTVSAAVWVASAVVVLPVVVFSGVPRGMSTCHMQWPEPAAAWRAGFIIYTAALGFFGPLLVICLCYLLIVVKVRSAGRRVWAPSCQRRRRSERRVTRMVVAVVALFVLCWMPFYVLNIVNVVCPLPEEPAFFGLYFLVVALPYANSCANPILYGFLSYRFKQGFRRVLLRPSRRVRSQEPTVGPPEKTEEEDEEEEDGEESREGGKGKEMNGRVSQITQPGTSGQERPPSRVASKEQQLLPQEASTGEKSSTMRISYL

Substance-K receptor = target: T5, Substance-K receptor (Homo sapiens, UniProt P21452); assay: Antagonist activity at human TACR2 expressed in CHOK1 cells assessed as substance P-induced beta-arrestin recruitment pre-incubated for 30 mins before substance P stimulation for 90 or 180 mins by chemiluminescence method; assay type: functional, cell-based; method in brief: as §2
T5 sequence (P21452 whole entry): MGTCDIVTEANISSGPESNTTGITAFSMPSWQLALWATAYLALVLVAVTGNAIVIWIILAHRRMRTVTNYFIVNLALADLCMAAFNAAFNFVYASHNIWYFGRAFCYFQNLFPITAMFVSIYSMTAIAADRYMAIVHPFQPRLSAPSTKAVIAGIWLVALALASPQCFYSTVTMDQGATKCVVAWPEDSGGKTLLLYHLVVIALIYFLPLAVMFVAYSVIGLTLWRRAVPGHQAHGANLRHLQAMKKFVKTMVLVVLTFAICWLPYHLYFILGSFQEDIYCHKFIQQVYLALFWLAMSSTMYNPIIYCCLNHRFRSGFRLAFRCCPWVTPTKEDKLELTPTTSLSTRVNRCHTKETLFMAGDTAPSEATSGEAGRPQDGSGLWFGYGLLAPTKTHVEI

MDA-MB-231 [7] = assay: Antiproliferative activity against human MDA-MB-231 cells assessed as reduction in cell viability at 32 uM after 48 hrs by MTT assay; assay type: functional
Method in brief: (§3)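 MDA-MB-231 cells seeded at 10,000 cells/well in DMEM with 10% FBS and left 24 h, then exposed to compound or DMSO solvent control for 48 h. Viability read by MTT, compared with solvent control.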

MDA-MB-231 [8] = assay: Antiproliferative activity against human MDA-MB-231 cells assessed as reduction in cell viability at 100 uM after 48 hrs by MTT assay; assay type: functional; method in brief: as §3
MDA-MB-231 [9] = assay: Antimigratory activity against human MDA-MB-231 cells at 10 uM after 48 hrs by transwell migration assay relative to control; assay type: functional
[10] = Inhibition of chymotrypsin (unknown origin) by fluorescence assay; parameters: species or system Homo sapiens
Kallikrein-7 [11] = target: T1, Kallikrein-7; assay: Mixed type inhibition of kallikrein 7 (unknown origin) using fluorescently labeled peptide substrate by fluorescence assay based Michaelis-Menten kinetic plot analysis
Target sequence in this assay (P49862 30-253 limits assumed): as the sequence (P49862 30-253 limits assumed) above

Chymase = target: T6, Chymase (Homo sapiens, UniProt P23946); assay: Inhibition of chymase (unknown origin) by fluorescence assay; method in brief: as §1
T6 sequence (P23946 whole entry): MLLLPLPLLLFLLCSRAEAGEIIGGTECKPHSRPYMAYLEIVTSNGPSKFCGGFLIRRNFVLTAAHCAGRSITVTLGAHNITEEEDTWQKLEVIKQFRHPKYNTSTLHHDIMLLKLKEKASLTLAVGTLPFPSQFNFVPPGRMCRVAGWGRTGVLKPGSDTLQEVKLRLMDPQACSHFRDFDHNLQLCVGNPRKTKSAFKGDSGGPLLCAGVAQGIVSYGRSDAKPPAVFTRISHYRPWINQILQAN

[12] = Homo sapiens, MDA-MB-231, 48 h, read-out: IC50

Row | Compound | IC50 (Kallikrein-7 [1]) [µM] | IC50 (Caspase-14) [µM] | IC50 [2] [µM] | IC50 (MDA-MB-231 [3]; mda-mb-231) | IC50 (Oxytocin receptor) [µM] | EC50 [4] [µM] | inhibition (Kallikrein-7 [5]) | IC50 [6] [µM] | IC50 (Substance-K receptor) [µM] | Activity (MDA-MB-231 [7]) [%] | IC50 (MDA-MB-231 [3]; [12]) [µM] | Activity (MDA-MB-231 [8]) [%] | Activity (MDA-MB-231 [9]) | IC50 [10] [µM] | inhibition (Kallikrein-7 [11]) | IC50 (Chymase) [µM]
1 | CCOC(=O)c1ccc(OC(=O)CCCCCNC(=N)N)cc1 | 20.4 | – | – | – | – | – | – | – | – | – | – | – | – | – | – | –
2 | CC[C@H](C)[C@H](N)C(=O)N[C@@H](CCC(=O)O)C(=O)N[C@H](C(=O)NC(C=O)CC(=O)O)[C@@H](C)O (some centres not stated) (H-IET[ξD]-aldehyde) | – | 7.28 | – | – | – | – | – | – | – | – | – | – | – | – | – | –
3 | COC(=O)[C@@H]1CCCN1C(=O)[C@@H](Cc1ccccc1)N(C)C(=O)[C@H](C)NC(=O)[C@H](CC(C)C)N(C)C(=O)CNC(=O)[C@@H]1CCCN1C(=O)[C@H](O)C(C)C (H-[dHiv]PG[NMeL]A[dNMeF]P-OMe) | – | – | > 20 | Not Active | > 20 | > 20 | Active | > 20 | > 20 | – | – | – | – | – | – | –
4 | CC[C@H](C)[C@@H](OC(=O)CCc1ccccc1)C(=O)N1CCC[C@H]1C(=O)NCC(=O)N(C)[C@@H](CC(C)C)C(=O)N[C@@H](C)C(=O)N(C)[C@H](Cc1ccccc1)C(=O)N1CCC[C@H]1C(=O)OC (X2-PG[NMeL]A[dNMeF]P-OMe) | – | – | 3.14 | – | 5.32 | 7.81 | Active | > 20 | 3.22 | 50 | – | – | – | – | – | –
5 | CC[C@H](C)[C@@H](OC(=O)/C=C\c1ccccc1)C(=O)N1CCC[C@H]1C(=O)NCC(=O)N(C)[C@@H](CC(C)C)C(=O)N[C@@H](C)C(=O)N(C)[C@H](Cc1ccccc1)C(=O)N1CCC[C@H]1C(=O)OC (X3-PG[NMeL]A[dNMeF]P-OMe) | – | – | 2.71 | – | 5.76 | 5.92 | Active | > 20 | 4.61 | – | 14.9 | – | – | – | – | –
6 | CC[C@H](C)[C@@H](OC(=O)[C@H](Cc1ccccc1)N(C)C)C(=O)N1CCC[C@H]1C(=O)NCC(=O)N(C)[C@@H](CC(C)C)C(=O)N[C@@H](C)C(=O)N(C)[C@H](Cc1ccccc1)C(=O)N1CCC[C@H]1C(=O)OC (X4-PG[NMeL]A[dNMeF]P-OMe) | – | – | > 20 | – | > 20 | 10.5 | Active | 6.11 | 5.51 | – | – | 50 | – | – | – | –
7 | CC[C@H](C)[C@@H](OC(=O)C#Cc1ccccc1)C(=O)N1CCC[C@H]1C(=O)NCC(=O)N(C)[C@@H](CC(C)C)C(=O)N[C@@H](C)C(=O)N(C)[C@H](Cc1ccccc1)C(=O)N1CCC[C@H]1C(=O)OC (X5-PG[NMeL]A[dNMeF]P-OMe) | – | – | > 20 | – | > 20 | > 20 | Active | > 20 | > 20 | – | 60 | – | – | – | – | –
8 | CC[C@H](C)[C@@H](O)C(=O)N1CCC[C@H]1C(=O)NCC(=O)N(C)[C@@H](CC(C)C)C(=O)N[C@@H](C)C(=O)N(C)[C@H](Cc1ccccc1)C(=O)N1CCC[C@H]1C(=O)OC ({Hmp(2R,3S)}-PG[NMeL]A[dNMeF]P-OMe) | 22.1 | 50.3 | > 20 | Not Active | > 20 | > 20 | Active | > 20 | > 20 | – | – | – | inactive | 8.98 | Active | 101
9 | CC(C)C[C@H](NC(=O)[C@@H](NC(=O)N[C@@H](Cc1ccccc1)C(=O)O)C1CCNC(=N)N1)C(=O)N[C@H](C=O)Cc1ccccc1 (some centres not stated) [CHYMOSTATIN] | – | – | – | – | – | – | – | – | – | – | – | – | – | 0.00031 | – | 0.00936
